Assay results published in ChEMBL document CHEMBL5316292 (J Med Chem, 2023).
pEC50, pIC50: −log10 of the molar value. Active and inactive are the calls of the source. The rule behind the calls is not given here.

How the values were obtained:
[1] = target: T1, Bromodomain testis-specific protein (Homo sapiens, UniProt Q58F21); test: Binding affinity to human partial length BRDT BD2 (K250 to E382 residues) expressed in bacterial expression system using H4K5acIC8acK12acK16ac-biotinylated peptide as substrate preincubated for 30 mins followed by substrate addition by AlphaScreen assay
Procedure, shortened: (§1)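 AlphaScreen. Biotinylated H4K5acK8acK12acK16ac peptide added at equal concentration to protein for 30 min. Donor and acceptor beads (25 µg/mL each) added, ≥1 h in the dark. Triplicate, curve-fitted, SEM.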

[2] = target: T2, Bromodomain-containing protein 2 (Homo sapiens, UniProt P25440); test: Binding affinity to human partial length BRD2 BD2 (E348 to D455 residues) expressed in bacterial expression system assessed as change in melting temperature at 50 uM at 20 to 85 degreeC by SYPRO orange staining based thermal shift assay
Procedure, shortened: (§2)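 DSF thermal shift. 10 µM BD in 50 mM HEPES, 500 mM NaCl pH 7.5, with 50 µM compound or DMSO-matched control and 1:1000 Sypro Orange (ex 465/em 590 nm). Ramp 20–85 °C at 0.03 °C/s. Tm taken as the midpoint between fluorescence max and min. At least three independent experiments, SEM in °C.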
Target sequence in this assay (P25440 whole entry, looked up, the tested form may be a part): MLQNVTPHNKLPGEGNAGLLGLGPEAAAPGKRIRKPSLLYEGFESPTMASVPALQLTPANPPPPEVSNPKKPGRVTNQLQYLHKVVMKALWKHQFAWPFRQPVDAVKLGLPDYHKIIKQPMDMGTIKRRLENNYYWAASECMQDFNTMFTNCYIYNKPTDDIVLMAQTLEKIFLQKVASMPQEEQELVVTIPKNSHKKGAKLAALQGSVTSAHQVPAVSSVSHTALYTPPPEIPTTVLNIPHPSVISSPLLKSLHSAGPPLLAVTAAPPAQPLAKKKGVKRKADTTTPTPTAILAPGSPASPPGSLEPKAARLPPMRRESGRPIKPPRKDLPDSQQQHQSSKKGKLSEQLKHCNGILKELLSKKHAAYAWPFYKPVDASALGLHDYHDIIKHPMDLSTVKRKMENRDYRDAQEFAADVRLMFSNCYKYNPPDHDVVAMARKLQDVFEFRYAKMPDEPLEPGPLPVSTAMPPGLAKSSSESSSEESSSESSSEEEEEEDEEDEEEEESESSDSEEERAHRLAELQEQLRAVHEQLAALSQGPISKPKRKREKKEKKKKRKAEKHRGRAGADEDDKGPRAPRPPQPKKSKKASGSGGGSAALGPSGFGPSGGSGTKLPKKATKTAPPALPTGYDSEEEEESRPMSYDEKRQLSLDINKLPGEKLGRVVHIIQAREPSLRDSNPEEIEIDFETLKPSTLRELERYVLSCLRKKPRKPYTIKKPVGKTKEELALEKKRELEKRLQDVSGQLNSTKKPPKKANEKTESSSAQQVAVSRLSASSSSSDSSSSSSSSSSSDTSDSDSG

[3] = target: T3, Bromodomain-containing protein 3 (Homo sapiens, UniProt Q15059); test: Binding affinity to human partial length BRD3 BD1 (P24 to E144 residues) expressed in bacterial expression system assessed as change in melting temperature at 50 uM at 20 to 85 degreeC by SYPRO orange staining based thermal shift assay; procedure, shortened: as §2
Target sequence in this assay (Q15059 2-726 limits assumed): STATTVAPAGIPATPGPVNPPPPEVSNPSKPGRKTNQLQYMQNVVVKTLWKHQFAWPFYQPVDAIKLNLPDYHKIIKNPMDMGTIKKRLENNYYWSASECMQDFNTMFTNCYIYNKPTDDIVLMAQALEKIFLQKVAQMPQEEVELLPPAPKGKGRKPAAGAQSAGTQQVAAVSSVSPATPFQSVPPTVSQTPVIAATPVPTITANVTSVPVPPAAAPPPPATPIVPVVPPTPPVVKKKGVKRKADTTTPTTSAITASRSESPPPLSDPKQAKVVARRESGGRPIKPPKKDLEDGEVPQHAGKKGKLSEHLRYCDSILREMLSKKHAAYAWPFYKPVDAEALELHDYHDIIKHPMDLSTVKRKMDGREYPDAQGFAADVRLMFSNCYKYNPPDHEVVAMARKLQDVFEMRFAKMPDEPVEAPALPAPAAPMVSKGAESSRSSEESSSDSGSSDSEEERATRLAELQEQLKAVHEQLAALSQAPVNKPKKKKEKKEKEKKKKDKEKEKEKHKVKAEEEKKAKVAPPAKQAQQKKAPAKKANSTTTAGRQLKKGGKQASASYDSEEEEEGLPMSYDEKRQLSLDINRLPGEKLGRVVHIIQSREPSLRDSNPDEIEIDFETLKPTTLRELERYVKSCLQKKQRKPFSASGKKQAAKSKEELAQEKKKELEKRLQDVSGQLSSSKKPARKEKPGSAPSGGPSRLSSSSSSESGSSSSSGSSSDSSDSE

[4] = target: T1, Bromodomain testis-specific protein; test: Binding affinity to human partial length BRDT BD1 (N21 to E137 residues) expressed in bacterial expression system using H4K5acIC8acK12acK16ac-biotinylated peptide as substrate preincubated for 30 mins followed by substrate addition by AlphaScreen assay; procedure, shortened: as §1
[5] = target: T2, Bromodomain-containing protein 2; test: Binding affinity to human partial length BRD2 BD2 (E348to D455 residues) expressed in bacterial expression system using H4K5acIC8acK12acK16ac-biotinylated peptide as substrate preincubated for 30 mins followed by substrate addition by AlphaScreen assay; procedure, shortened: as §1
Target sequence in this assay (P25440 whole entry, the tested form may be a part): as the sequence (P25440 whole entry, looked up, the tested form may be a part) above

[6] = target: T3, Bromodomain-containing protein 3; test: Binding affinity to human partial length BRD3 BD2 (G306 to P416 residues) expressed in bacterial expression system using H4K5acIC8acK12acK16ac-biotinylated peptide as substrate preincubated for 30 mins followed by substrate addition by AlphaScreen assay; procedure, shortened: as §1
Target sequence in this assay (Q15059 whole entry, the tested form may be a part): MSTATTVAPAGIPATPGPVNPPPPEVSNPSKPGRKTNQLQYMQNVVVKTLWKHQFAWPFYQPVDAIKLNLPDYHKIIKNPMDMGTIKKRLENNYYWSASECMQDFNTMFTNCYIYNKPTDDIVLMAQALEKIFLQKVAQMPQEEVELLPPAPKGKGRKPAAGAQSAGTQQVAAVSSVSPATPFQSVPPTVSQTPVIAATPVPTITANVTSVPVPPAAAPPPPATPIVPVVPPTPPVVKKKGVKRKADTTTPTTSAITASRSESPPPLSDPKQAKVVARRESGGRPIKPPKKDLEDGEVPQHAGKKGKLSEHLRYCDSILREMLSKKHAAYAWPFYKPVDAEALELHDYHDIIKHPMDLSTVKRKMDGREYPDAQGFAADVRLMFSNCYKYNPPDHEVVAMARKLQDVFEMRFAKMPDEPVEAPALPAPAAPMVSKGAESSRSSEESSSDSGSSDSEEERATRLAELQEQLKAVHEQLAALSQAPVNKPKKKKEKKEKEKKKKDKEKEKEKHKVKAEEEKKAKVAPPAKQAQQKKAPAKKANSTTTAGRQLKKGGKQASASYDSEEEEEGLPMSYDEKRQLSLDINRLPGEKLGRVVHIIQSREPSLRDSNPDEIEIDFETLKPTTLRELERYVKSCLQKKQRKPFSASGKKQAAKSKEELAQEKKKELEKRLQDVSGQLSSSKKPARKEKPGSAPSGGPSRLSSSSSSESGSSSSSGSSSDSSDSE

LNCaP = test: Antiproliferative activity against androgen-sensitive human LNCaP cells assessed as reduction in cell viability measured after 72 hrs by MTS assay; type: functional, cell-based
Procedure, shortened: (§3)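 MTS viability assay run in triplicate wells. Serial dilutions in DMSO were given, with DMSO as negative control and doxorubicin as positive control, and incubated 72 h. MTS reagent was added for 2 h and absorbance read at 490 nm. % cytotoxicity = (A_medium − A_treatment)/A_medium × 100. EC50 ± SD was taken from dose-response curves of at least three independent experiments.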

PC-3 = test: Antiproliferative activity against androgen-insensitive human PC-3 cells assessed as reduction in cell viability measured after 72 hrs by MTS assay; type: functional, cell-based; conditions: PC-3, 72 h; procedure, shortened: as §3
[7] = Cytotoxicity against HFF cells assessed as reduction in cell viability measured after 72 hrs by MTS assay; type: toxicity, cell-based; conditions: human; procedure, shortened: as §3
VCaP [8] = test: Downregulation of BRD2 mRNA levels in human VCaP cells at 25 to 2500 nM incubated for 24 hrs by qRT-PCR analysis; type: functional, cell-based; conditions: dose 25-2500 nM
Procedure, shortened: (§4)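 VCaP cells grown to 50% confluence, then treated with compound or DMSO (Methods state 16 h, legend states 24 h). Total RNA isolated, cDNA made from 1 µg RNA, SYBR Green qPCR run in triplicate. Expression by ΔΔCt, normalised to GAPDH. Three independent experiments, SEM.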

VCaP [9] = test: Downregulation of BRD3 mRNA levels in human VCaP cells at 25 to 2500 nM incubated for 24 hrs by qRT-PCR analysis; type: functional, cell-based; conditions: dose 25-2500 nM; procedure, shortened: as §4
VCaP [10] = test: Downregulation of BRD4 mRNA levels in human VCaP cells at 25 to 2500 nM incubated for 24 hrs by qRT-PCR analysis; type: functional, cell-based; conditions: dose 25-2500 nM; procedure, shortened: as §4
VCaP [11] = test: Downregulation of ERG gene levels in human VCaP cells incubated for 24 hrs by qRT-PCR analysis; type: functional, cell-based; conditions: dose 25-2500 nM; procedure, shortened: as §4
VCaP [12] = test: Downregulation of PSA […] expression in human VCaP cells incubated for 24 hrs by qRT-PCR analysis; type: functional, cell-based; conditions: dose 25-2500 nM; procedure, shortened: as §4
[13] = target: T2, Bromodomain-containing protein 2; test: Induction of BRD2 degradation in human MDA-MB-231 cells incubated for 16 hrs by immunoblotting analysis; type: cell-based
Procedure, shortened: (§5)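 MDA-MB-231 or PC-3 cells at 50% confluence in DMEM/10% FBS/pen-strep, treated 16 h with doses falling tenfold from 10 µM to 1 nM. RIPA lysates immunoblotted for BRD2, BRD3 and BRD4 with GAPDH as control. DC50 derived from band densitometry. SEM, n = 2.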
Target sequence in this assay (P25440 whole entry, the tested form may be a part): as the sequence (P25440 whole entry, looked up, the tested form may be a part) above

[14] = target: T4, Bromodomain-containing protein 4 (Homo sapiens, UniProt O60885); test: Induction of BRD4 degradation in human MDA-MB-231 cells incubated for 16 hrs by immunoblotting analysis; type: cell-based; procedure, shortened: as §5
[15] = target: T3, Bromodomain-containing protein 3; test: Induction of BRD3 degradation in human PC-3 cells incubated for 16 hrs by immunoblotting analysis; type: cell-based; procedure, shortened: as §5
[16] = target: T4, Bromodomain-containing protein 4; test: Induction of BRD4 degradation in human MDA-MB-231 cells at 0.025 to 2.5 uM incubated for 24 hrs by qRT-PCR analysis; type: cell-based; conditions: dose 0.025-2.5 µM
Procedure, shortened: (§6)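 MDA-MB-231 cells treated for 24 h at doses rising tenfold from 25 nM to 2.5 µM. Gene expression measured by qRT-PCR. SEM, n = 3.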

MDA-MB-231 = test: Effect on BET mRNA levels in human MDA-MB-231 cells at 0.025 to 2.5 uM incubated for 24 hrs by qRT-PCR analysis; type: functional, cell-based; conditions: dose 0.025-2.5 µM; procedure, shortened: as §6
[17] = target: T3, Bromodomain-containing protein 3; test: Induction of BRD3 degradation in human MDA-MB-231 cells assessed as decrease in BET half life at 10 uM incubated for 8 hrs in presence of cycloheximide by immunoblotting analysis; type: cell-based
Procedure, shortened: (§7)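 MDA-MB-231 time-course. Cells given 50 µg/mL cycloheximide plus DMSO, or 50 µg/mL cycloheximide plus 10 µM compound. RIPA lysates immunoblotted for BRD2, BRD3 and BRD4 with GAPDH as control.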
Target sequence in this assay (Q15059 2-726 limits assumed): as the sequence (Q15059 2-726 limits assumed) above

[18] = target: T4, Bromodomain-containing protein 4; test: Induction of BRD4 degradation in human MDA-MB-231 cells assessed as decrease in BET half life at 10 uM incubated for 8 hrs in presence of cycloheximide by immunoblotting analysis; type: cell-based; procedure, shortened: as §7
[19] = target: T4, Bromodomain-containing protein 4; test: Induction of BRD4 degradation in human MDA-MB-231 cells at 10 uM by immunoblotting analysis; type: cell-based; conditions: time 8.0 hrs
[20] = target: T3, Bromodomain-containing protein 3; test: Induction of BRD3 degradation in human MDA-MB-231 cells at 10 uM incubated for 8 hrs in presence of MG132 by immunoblotting analysis; type: cell-based
Target sequence in this assay (Q15059 2-726 limits assumed): as above

[21] = target: T4, Bromodomain-containing protein 4; conditions: dose 50.0 µM
[22] = target: T4, Bromodomain-containing protein 4; conditions: dose 50.0 µM; remark: listed apart in the source

For `CC(=O)OC[C@]12CC[C@H]3[C@@H](C[C@H]4O[C@]45CC=CC(=O)[C@]35C)[C@]1(O)CC[C@@]2(O)[C@@](C)(O)[C@H]1CC(C)=C(C)C(=O)O1`, the pIC50 [1] was 6.92, the ΔTm [2] was 8.23 °C and the ΔTm [3] was 12.5 °C. It also gave a pIC50 [4] of 6.39, a pIC50 [5] of 6.61 and a pIC50 [6] of 6.97. For the same compound, the pEC50 (LNCaP) was 7.67, the pEC50 (PC-3) was 7.20 and the EC50 at 72 h [7] was over 2000 nM. For the same compound, the Activity (VCaP [8]) was “inactive”, the Activity (VCaP [9]) was “inactive” and the Activity (VCaP [10]) was “inactive”. For the same compound, the Activity (VCaP [11]) was “Dose-Dependent Effect”, the Activity (VCaP [12]) was “Dose-Dependent Effect” and the DC50 [13] was over 10000 nM. For the same compound, the Activity [14] was “Dose-Dependent Effect”, the DC50 [14] was 41.6 nM and the Activity [15] was “Dose-Dependent Effect”. The DC50 [15] was 7290 nM, the Activity [16] was “inactive” and the Activity (MDA-MB-231) was “inactive”. For the same compound, the Activity [17] was “Active”, the Activity [18] was “Active” and the Activity [19] was “Active”. The Activity [20] was “inactive”, the ΔTm [21] was 11.8 °C and the ΔTm [22] was 7.33 °C.
